# Source: PubChem
# PTEN del growth = growth suppression of PTEN-null HCT116, primary screen, cell-based, CellTiter-Glo | viability, % at 10 µM | 1.2% of 140,000 active | HCT116 PTEN-null viability, 60 h; active compounds read low;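 active = viability at or below a set limit, 4 SD under the median of all tested compounds, cut at about 3.7% in these data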;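 note: PTEN knockout HCT116 line with beta catenin targeted HCT116 as companion control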
# bCat KO growth = primary screen for growth suppressors in beta-catenin knockout HCT116 cells (colon tumor, human). HCT116 beta-catenin knockout viability, CellTiter-Glo, 60 h; active compounds read low. viability, % at 10 µM. 1.5% of 140,000 active;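 active = viability at or under a set limit, the compound median less 4 SD, cut at about 6% in these data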;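 note: 0% = Hyamine 1622 control at 20 µM and 100% = untreated cell control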
# PTK2B oligo ant = antagonists of Pyk2 self-association, primary screen, Q293 cells, FERM NanoBiT luminescence, HTS; Protein-tyrosine kinase 2-beta (Homo sapiens), Q14289; 0.83% of 99,000 active; z-score (the deposit names both 25 µM and 10 µM); AID 1347419, 2020; active compounds read low;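 active = Z-score of -3 or lower, scaled per plate to the spread of control and sample wells; inactive = z-score above -3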;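 note: negative z-score means lost luminescence so less FERM oligomerization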
# Lung fibro prol = antiproliferative effect on LL 47 fibroblasts – human, LL 47 cells, CellTiter-Glo luminescence, primary screen; LL 47 human lung fibroblast viability, ATP luminescence; active compounds read low; viability, % at 10 µM; 1.1% of 85,000 active; AID 719, 2007;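 active = viability at or below 50% in the single dose screen; inactive = viability above 50%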;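 note: compound exposure lasted 72 h before the ATP readout; 100% = median luminescence of untreated cell-only wells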
#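 material = human LL 47 lung fibroblast cells | dosing = compounds added from tenfold dosing solution, 0.1% DMSO final | timing = overnight cell rest, 72 h compound treatment at 37 °C | measured by = CellTiter-Glo luminescence measuring cellular ATP | evaluation = % viability versus median cells-only luminescence | control set = cell-only wells, no compound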
# H69AR growth 86K = proliferation blockers of H69AR lung cancer cells, primary screen, cell-based, human, 86K library; viability, % at 10 µM; 6% of 85,000 active; H69AR lung tumor viability, ATP luminescence, 72 h; active compounds read low;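 active = viability at or below 40%; inactive = viability above 40%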;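 note: multidrug resistant small cell line overexpressing MRP-1 efflux transporter; 100% = mean luminescence of untreated control wells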
# HUVEC inhibit = inhibitors of HUVEC proliferation, primary screen, cell-based, 384-well | 1.1% of 86,000 active | CellTiter-Glo luminescence, 72 h; active compounds read low | viability, % at 10 µM (by protocol);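 active = viability at or below 30%; inactive = viability above 30%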;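 note: 100% = median luminescence of DMSO-only cell control wells on each plate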
# * hit, by the source's call; . = no result shown. The entries come from a sample that favours hits as a whole.
SMILES,PTEN del growth,bCat KO growth,PTK2B oligo ant,Lung fibro prol,H69AR growth 86K,HUVEC inhibit
Cc1nn(Cc2c(Cl)cccc2Cl)c(Cl)c1/C=C/C(=O)OCC(=O)NCC(F)(F)F,4.0,4.2*,0.52,.,.,.
CC(Oc1ccc(Cl)cc1Cl)c1nc(-c2ccc(NC(=O)c3ccncc3)cc2)no1 (stereo not given),14.6,11.9,-0.49,82.0,24.9*,49.9
CC(=O)Nc1sc(N/N=C\c2ccco2)nc1-c1cccs1,97.5,97.7,.,.,.,.
O=C(CN1CCCN(S(=O)(=O)c2ccc(Br)cc2)CC1)Nc1ccc2cn[nH]c2c1,.,.,.,103.4,2.1*,101.4
CCOc1cc(C(=O)NCCCn2ccnc2)cc(OCC)c1OCC,92.5,89.9,.,.,.,.
CCCCOc1ccc(CN(C)c2ncnc(N)n2)cc1,60.0,55.4,-0.62,91.2,34.9*,78.2
O=C(c1ccc(COc2c(F)c(F)c(F)c(F)c2F)o1)N1CCN(Cc2ccc3c(c2)OCO3)CC1,76.2,85.3,1.9,92.9,28.3*,94.3
CCOC(=O)CSc1nc2sc3c(c2c(=O)[nH]1)CC(C)(CC)OC3 (stereo not given),116.5,100.7,0.17,106.5,95.4,86.0
O=C(CCc1nc(-c2ccccc2F)no1)Nc1ccc(Oc2ccccc2)cc1,15.1,8.9,-0.89,60.3,29.5*,32.3
Cn1c(=O)c2cc(S(=O)(=O)N3CCN(c4cccc(C(F)(F)F)c4)CC3)ccc2n(C)c1=O,57.6,68.0,0.04,58.0,25.4*,68.0
Cc1ccc(C)c(NS(=O)(=O)c2cc(C(=O)Nc3ccccc3-c3ccccc3)ccc2Cl)c1,66.1,73.4,-0.88,.,.,.
COc1ccc(NC(=O)CCC(=O)N/N=C/c2ccc([N+](=O)[O-])s2)cc1,1.1*,1.4*,.,.,.,.
O=C(CNC(=O)c1ccc(Br)o1)Nc1cccc(-c2cnc3ccccc3n2)c1,84.9,81.5,-1.36,98.3,25.4*,82.8
O=C(CCC(=O)c1cccs1)NCC(=O)Nc1ccc(F)c(F)c1F,84.1,93.4,.,.,.,.
CCn1c(SCC(=O)Nc2nc3ccccc3s2)nc2c(c1=O)SC(C)C2 (stereo not given),74.4,77.3,.,88.0,73.5,84.7
Cn1c(SCC(=O)N2c3ccccc3Sc3ccccc32)nc2ccccc21,73.8,82.1,.,.,.,.
COc1ccc(OC)c(C(c2nnnn2CCc2ccccc2)N2CCN(c3ccccc3)CC2)c1 (stereo not given),65.8,67.6,-2.73,93.0,88.6,107.6
CCCNC1=C(N(C(C)=O)c2cccc(F)c2)C(=O)c2ccccc2C1=O,0.8*,1.0*,.,.,.,.
COC(=O)Cn1c(CCS(=O)(=O)c2ccc(C)c(C)c2)nc2ccccc21,74.8,61.4,0.29,99.4,80.2,105.7
CCOc1ccc(S(=O)(=O)Nc2cccc(OC)c2)cc1,70.7,73.8,-1.4,94.8,37.7*,87.6
CCOC(=O)C(CC)(CC)C(=O)/C=C/c1ccc(Br)cc1,7.0,9.8,0.05,.,.,.
COCc1cc(=O)[nH]c(Nc2nc3ccc(C)cc3o2)n1,5.4,6.6,-2.56,5.2*,21.4*,38.7
C=CCn1c(SCC(=O)c2ccc(O)c(O)c2)nnc1-c1ccccc1OC,66.5,47.1,.,67.7,20.0*,75.8
Cc1c(Cl)cccc1NC(=O)CNC(=O)c1ccccc1F,109.6,94.3,.,.,.,.
Cc1ccc(C(=O)Nc2ccc(Br)cc2)cc1S(=O)(=O)Nc1ccccn1,54.3,66.0,.,.,.,.
SMILES,PTEN del growth,bCat KO growth,PTK2B oligo ant,Lung fibro prol,H69AR growth 86K,HUVEC inhibit
COc1ccc(NC(=O)Cn2nnc(C(=O)NCc3ccccc3)c2N)cc1Cl,62.3,54.2,-0.37,93.8,27.6*,69.8
O=C(c1ccc(Cn2cc(Br)cn2)cc1)N1CCN(c2ccccc2)CC1,42.8,56.7,-0.49,90.4,8.8*,55.2
CCOc1ccccc1C(=O)NC(CO)C(=O)O (stereo not given),100.2,91.2,-0.01,108.1,99.9,98.4
Cc1cc(C)c2nc(SCC#N)cc(C)c2c1,59.4,53.5,-0.82,83.1,24.0*,83.5
Cc1ccccc1OCC(=O)NNC(=O)c1ccc(-c2ccccc2)cc1,92.0,94.0,1.36,.,.,.
COC(=O)CC/C(O)=C1\C(=O)CC(C)(C)CC1=Nc1ccccc1OC,85.4,104.1,-0.17,94.4,28.6*,93.3
FC(F)(F)c1nc(-c2cccs2)ncc1-c1nnnn1-c1ccc(Cl)cc1,29.6,30.6,-3.06*,.,.,.
COc1cc(/C=C2/CCc3ccccc3C2=O)cc(OC)c1OC,4.5,9.7,.,.,.,.
C/C=C(\CS(=O)(=O)c1ccccc1)S(=O)(=O)c1ccccc1,36.1,51.5,-0.74,63.6,25.3*,89.1
COc1cccc(/C=N/n2cnc3ccccc32)c1OC,95.8,83.8,-1.2,121.5,29.7*,95.5
CCCC/C(C)=N\NC(=O)CNS(=O)(=O)c1ccc([N+](=O)[O-])cc1,0.4*,0.5*,0.56,.,.,.
CC(C)c1ccc(N=c2c([N+](=O)[O-])nn(-c3ccc4c(c3)OCCO4)n2O)cc1,86.8,87.8,-3.98*,.,.,.
Cc1cc(C(=O)COC(=O)CN=C2NS(=O)(=O)c3ccccc32)c(C)n1CCc1ccc(Cl)cc1,100.4,92.1,.,.,.,.
CC1CCc2nc(NC(=O)Nc3ccc4c(c3)OCO4)sc2C1 (stereo not given),82.7,78.5,.,.,.,.
O=C(CCc1ccccc1)Nc1nnc(-c2cccs2)o1,104.7,95.3,.,97.5,102.4,87.1
FC(F)(F)c1nc(-c2cccnc2)ncc1-c1nnnn1-c1ccccc1,71.4,76.8,-0.67,.,.,.
C=CCn1c(SCC(=O)Nc2cc(C)on2)nc2sc3c(c2c1=O)CCCC3,67.1,74.5,-0.34,.,.,.
CCN(Cc1nc2ccccc2c(=O)[nH]1)Cc1nc2cc(OC)c(OC)cc2c(=O)[nH]1,99.7,97.1,-0.05,103.3,14.7*,92.9
Cc1ccc(S(=O)(=O)c2c(C(=O)c3ccccc3)cnc3cc4c(cc23)OCCO4)cc1,30.5,40.3,.,.,.,.
CCc1c(C)nc2cc(-c3ccc(OC)c(OC)c3)nn2c1N1CCCC1,28.6,53.0,-1.09,90.0,37.9*,64.0
Cc1ccc(/C=N/NC(=O)c2ccccn2)s1,81.3,87.4,.,.,.,.
CN1c2ccccc2C(C)(C)C12CC(c1ccc(Cl)c(S(=O)(=O)N3CCCC3)c1)=NO2 (stereo not given),81.9,72.8,.,.,.,.
O=C(CNc1ccc(C(F)(F)F)cc1[N+](=O)[O-])OCC(=O)c1ccccc1,88.9,102.7,0.71,94.9,93.0,97.7
